Assay results: ChEMBL document CHEMBL1287651, “Synthesis and in vitro antibacterial activity of fluoroquinolone derivatives containing 3-(N'-alkoxycarbamimidoyl)-4-(alkoxyimino) pyrrolidines” (2010)
≈ marks a conversion by molar mass, not a printed value.

Key:
Format in all cases: functional
[1] = tested on: Staphylococcus epidermidis; assay: Antibacterial activity against methicillin-sensitive Staphylococcus epidermidis 09-3 after 18 to 24 hrs by twofold serial dilution method
Procedure, shortened: (§1)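 Standard twofold serial agar dilution method on agar media for MIC determination. Screened against representative Gram-positive and Gram-negative strains. Levofloxacin and GMFX served as control drugs.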

Pseudomonas aeruginosa [2] = assay: Antibacterial activity against Pseudomonas aeruginosa ATCC 27853 after 18 to 24 hrs by twofold serial dilution method
Procedure, shortened: (§2)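 MIC determined by the standard twofold serial dilution method on agar media, screening against Gram-positive and Gram-negative strains. Levofloxacin and gemifloxacin were run alongside as reference drugs.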

Klebsiella pneumoniae [3] = assay: Antibacterial activity against Klebsiella pneumoniae 09-21 after 18 to 24 hrs by twofold serial dilution method; procedure, shortened: as §2
Enterococcus faecium [4] = assay: Antibacterial activity against Enterococcus faecium 08-2 after 18 to 24 hrs by twofold serial dilution method; procedure, shortened: as §2
Escherichia coli [5] = assay: Antibacterial activity against Escherichia coli ATCC 25922 after 18 to 24 hrs by twofold serial dilution method; procedure, shortened: as §2
[6] = tested on: Staphylococcus epidermidis; assay: Antibacterial activity against methicillin-sensitive Staphylococcus epidermidis 09-6 after 18 to 24 hrs by twofold serial dilution method; procedure, shortened: as §1
[7] = tested on: Staphylococcus epidermidis; assay: Antibacterial activity against methicillin-resistant Staphylococcus epidermidis 09-2 after 18 to 24 hrs by twofold serial dilution method; procedure, shortened: as §1
Pseudomonas aeruginosa [8] = assay: Antibacterial activity against Pseudomonas aeruginosa 09-35 after 18 to 24 hrs by twofold serial dilution method; procedure, shortened: as §2
Streptococcus pneumoniae [9] = assay: Antibacterial activity against Streptococcus pneumoniae 08-2 after 18 to 24 hrs by twofold serial dilution method; procedure, shortened: as §2
Staphylococcus aureus [10] = assay: Antibacterial activity against methicillin-sensitive Staphylococcus aureus 08-2 after 18 to 24 hrs by twofold serial dilution method; procedure, shortened: as §1
Klebsiella pneumoniae [11] = assay: Antibacterial activity against Klebsiella pneumoniae 09-22 after 18 to 24 hrs by twofold serial dilution method; procedure, shortened: as §2
Escherichia coli [12] = assay: Antibacterial activity against Escherichia coli 08-21 after 18 to 24 hrs by twofold serial dilution method; procedure, shortened: as §2
Staphylococcus aureus [13] = assay: Antibacterial activity against methicillin-resistant Staphylococcus aureus 08-1 after 18 to 24 hrs by twofold serial dilution method; procedure, shortened: as §1
Escherichia coli [14] = assay: Antibacterial activity against Escherichia coli 08-22 after 18 to 24 hrs by twofold serial dilution method; procedure, shortened: as §2
Pseudomonas aeruginosa [15] = assay: Antibacterial activity against Pseudomonas aeruginosa 09-32 after 18 to 24 hrs by twofold serial dilution method; procedure, shortened: as §2
[16] = tested on: Staphylococcus epidermidis; assay: Antibacterial activity against methicillin-resistant Staphylococcus epidermidis 09-4 after 18 to 24 hrs by twofold serial dilution method; procedure, shortened: as §1
Pseudomonas aeruginosa [17] = assay: Antibacterial activity against Pseudomonas aeruginosa 09-34 after 18 to 24 hrs by twofold serial dilution method; procedure, shortened: as §2
Enterococcus faecium [18] = assay: Antibacterial activity against Enterococcus faecium 08-7 after 18 to 24 hrs by twofold serial dilution method; procedure, shortened: as §2
Enterococcus faecalis [19] = assay: Antibacterial activity against Enterococcus faecalis 08-10 after 18 to 24 hrs by twofold serial dilution method; procedure, shortened: as §2
Klebsiella pneumoniae [20] = assay: Antibacterial activity against Klebsiella pneumoniae 09-23 after 18 to 24 hrs by twofold serial dilution method; procedure, shortened: as §2
[21] = tested on: Staphylococcus epidermidis; assay: Antibacterial activity against methicillin-resistant Staphylococcus epidermidis 09-3 after 18 to 24 hrs by twofold serial dilution method; procedure, shortened: as §1
Pseudomonas aeruginosa [22] = assay: Antibacterial activity against Pseudomonas aeruginosa 09-33 after 18 to 24 hrs by twofold serial dilution method; procedure, shortened: as §2
Streptococcus pneumoniae [23] = assay: Antibacterial activity against Streptococcus pneumoniae 08-4 after 18 to 24 hrs by twofold serial dilution method; procedure, shortened: as §2
Enterococcus faecalis [24] = assay: Antibacterial activity against Enterococcus faecalis 08-12 after 18 to 24 hrs by twofold serial dilution method; procedure, shortened: as §2
Staphylococcus aureus [25] = assay: Antibacterial activity against Staphylococcus aureus ATCC […] after 18 to 24 hrs by twofold serial dilution method; procedure, shortened: as §2

Row | SMILES | MIC [1] | MIC (Pseudomonas aeruginosa [2]) | MIC (Klebsiella pneumoniae [3]) | MIC (Enterococcus faecium [4]) | MIC (Escherichia coli [5]) | MIC [6] | MIC [7] | MIC (Pseudomonas aeruginosa [8]) | MIC (Streptococcus pneumoniae [9]) | MIC (Staphylococcus aureus [10]) | MIC (Klebsiella pneumoniae [11]) | MIC (Escherichia coli [12]) | MIC (Staphylococcus aureus [13]) | MIC (Escherichia coli [14]) | MIC (Pseudomonas aeruginosa [15]) | MIC [16] | MIC (Pseudomonas aeruginosa [17]) | MIC (Enterococcus faecium [18]) | MIC (Enterococcus faecalis [19]) | MIC (Klebsiella pneumoniae [20]) | further results
1 | CO/N=C1\CN(c2c(F)cc3c(=O)c(C(=O)O)cn4c3c2OC[C@@H]4C)CC1/C(N)=N\OC (stereo not given in full) | 0.25 µg/mL (≈ 0.559 µM) | 4 µg/mL (≈ 8.94 µM) | > 128 µg/mL | 128 µg/mL (≈ 286 µM) | 128 µg/mL (≈ 286 µM) | 0.25 µg/mL (≈ 0.559 µM) | 0.25 µg/mL (≈ 0.559 µM) | 8 µg/mL (≈ 17.9 µM) | 16 µg/mL (≈ 35.8 µM) | 0.25 µg/mL (≈ 0.559 µM) | 0.5 µg/mL (≈ 1.12 µM) | > 128 µg/mL | 0.25 µg/mL (≈ 0.559 µM) | > 128 µg/mL | 8 µg/mL (≈ 17.9 µM) | 0.25 µg/mL (≈ 0.559 µM) | > 128 µg/mL | 128 µg/mL (≈ 286 µM) | > 128 µg/mL | > 128 µg/mL | MIC [21]: 0.25 µg/mL (≈ 0.559 µM); MIC (Pseudomonas aeruginosa [22]): > 128 µg/mL; MIC (Streptococcus pneumoniae [23]): 0.25 µg/mL (≈ 0.559 µM); MIC (Enterococcus faecalis [24]): > 128 µg/mL; MIC (Staphylococcus aureus [25]): 0.125 µg/mL (≈ 0.279 µM)
2 | CCO/N=C1\CN(c2c(F)cc3c(=O)c(C(=O)O)cn4c3c2OC[C@@H]4C)CC1/C(N)=N\OC (stereo not given in full) | 0.25 µg/mL (≈ 0.542 µM) | > 128 µg/mL | > 128 µg/mL | > 128 µg/mL | 128 µg/mL (≈ 277 µM) | 0.5 µg/mL (≈ 1.08 µM) | 0.25 µg/mL (≈ 0.542 µM) | > 128 µg/mL | > 128 µg/mL | 0.25 µg/mL (≈ 0.542 µM) | 1 µg/mL (≈ 2.17 µM) | > 128 µg/mL | 0.25 µg/mL (≈ 0.542 µM) | > 128 µg/mL | > 128 µg/mL | 0.25 µg/mL (≈ 0.542 µM) | > 128 µg/mL | > 128 µg/mL | 0.5 µg/mL (≈ 1.08 µM) | > 128 µg/mL | MIC [21]: 0.125 µg/mL (≈ 0.271 µM); MIC (Pseudomonas aeruginosa [22]): > 128 µg/mL; MIC (Streptococcus pneumoniae [23]): 0.25 µg/mL (≈ 0.542 µM); MIC (Enterococcus faecalis [24]): > 128 µg/mL; MIC (Staphylococcus aureus [25]): 0.25 µg/mL (≈ 0.542 µM)
3 | CCO/N=C1\CN(c2c(F)cc3c(=O)c(C(=O)O)cn4c3c2OC[C@@H]4C)CC1/C(N)=N\OCC (stereo not given in full) | 8 µg/mL (≈ 16.8 µM) | 64 µg/mL (≈ 135 µM) | > 128 µg/mL | > 128 µg/mL | 128 µg/mL (≈ 269 µM) | 8 µg/mL (≈ 16.8 µM) | > 128 µg/mL | 64 µg/mL (≈ 135 µM) | 64 µg/mL (≈ 135 µM) | 64 µg/mL (≈ 135 µM) | > 128 µg/mL | > 128 µg/mL | 64 µg/mL (≈ 135 µM) | > 128 µg/mL | 64 µg/mL (≈ 135 µM) | > 128 µg/mL | > 128 µg/mL | > 128 µg/mL | > 128 µg/mL | > 128 µg/mL | MIC [21]: > 128 µg/mL; MIC (Pseudomonas aeruginosa [22]): > 128 µg/mL; MIC (Streptococcus pneumoniae [23]): > 128 µg/mL; MIC (Enterococcus faecalis [24]): > 128 µg/mL; MIC (Staphylococcus aureus [25]): 1 µg/mL (≈ 2.1 µM)
